The structures appear in SMILES notation. pKi: −log10 of the molar value.

For one data set, the target named is Cytochrome P450 3A4 (Homo sapiens, UniProt P08684). In words: Inhibition of CYP3A4 (unknown origin) at 0.025 to 25 uM after 2 hrs by firefly luciferase-luminescence based P450-glo assay. It is filed as ADME. In short, it runs like this:
(§1)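 Recombinant CYP3A4 or CYP2D6 incubated 2 h with test compound (0.025–25 μM final) and an isoform-specific luciferin derivative. Firefly luciferase then added, and luminescence is proportional to D-luciferin formed. Reference inhibitors: ketoconazole (CYP3A4) and quinidine (CYP2D6, 0.1–100 nM).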

Data set [1] has as its target Histamine H3 receptor (Homo sapiens) (UniProt Q9Y5N1). Nature of the data set: Displacement of [3H]Nalpha-Me-histamine from recombinant human histamine H3 receptor at 1 uM after 60 mins by scintillation counting relative to control. A general note: Displacement assays read how much labelled ligand stays bound in the presence of the test substance.
Data set [2] concerns the target T1, alpha-1 adrenergic receptor (Rattus norvegicus, UniProt P15823+P23944+P43140).
T1 sequence (P15823 whole entry): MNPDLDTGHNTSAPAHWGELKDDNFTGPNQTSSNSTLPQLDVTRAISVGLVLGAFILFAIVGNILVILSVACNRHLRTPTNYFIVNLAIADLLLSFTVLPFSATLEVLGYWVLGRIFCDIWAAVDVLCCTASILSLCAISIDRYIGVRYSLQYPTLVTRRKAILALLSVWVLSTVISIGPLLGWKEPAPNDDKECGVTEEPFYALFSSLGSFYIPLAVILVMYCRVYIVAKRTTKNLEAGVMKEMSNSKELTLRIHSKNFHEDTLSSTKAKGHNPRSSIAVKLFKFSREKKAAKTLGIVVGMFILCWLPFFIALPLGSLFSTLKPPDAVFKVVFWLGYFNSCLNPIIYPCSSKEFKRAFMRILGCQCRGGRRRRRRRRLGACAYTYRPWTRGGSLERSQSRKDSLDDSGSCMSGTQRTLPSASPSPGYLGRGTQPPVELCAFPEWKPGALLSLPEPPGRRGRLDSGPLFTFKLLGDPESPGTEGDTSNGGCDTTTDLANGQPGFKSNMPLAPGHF
T1 sequence (P23944 whole entry): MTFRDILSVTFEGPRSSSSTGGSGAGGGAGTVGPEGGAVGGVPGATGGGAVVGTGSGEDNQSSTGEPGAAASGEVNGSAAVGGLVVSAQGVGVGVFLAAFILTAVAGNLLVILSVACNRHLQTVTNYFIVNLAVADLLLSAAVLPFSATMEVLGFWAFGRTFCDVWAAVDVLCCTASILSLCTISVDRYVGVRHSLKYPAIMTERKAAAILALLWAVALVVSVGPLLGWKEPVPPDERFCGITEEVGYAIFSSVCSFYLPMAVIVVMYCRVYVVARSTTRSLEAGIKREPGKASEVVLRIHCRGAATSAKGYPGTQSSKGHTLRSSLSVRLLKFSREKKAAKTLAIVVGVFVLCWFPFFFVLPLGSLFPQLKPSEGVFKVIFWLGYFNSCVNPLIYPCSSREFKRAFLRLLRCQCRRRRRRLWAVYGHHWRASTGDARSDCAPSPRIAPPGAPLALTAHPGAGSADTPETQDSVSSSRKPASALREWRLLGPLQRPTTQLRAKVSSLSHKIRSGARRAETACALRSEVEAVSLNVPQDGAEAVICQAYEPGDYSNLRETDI
T1 sequence (P43140 whole entry): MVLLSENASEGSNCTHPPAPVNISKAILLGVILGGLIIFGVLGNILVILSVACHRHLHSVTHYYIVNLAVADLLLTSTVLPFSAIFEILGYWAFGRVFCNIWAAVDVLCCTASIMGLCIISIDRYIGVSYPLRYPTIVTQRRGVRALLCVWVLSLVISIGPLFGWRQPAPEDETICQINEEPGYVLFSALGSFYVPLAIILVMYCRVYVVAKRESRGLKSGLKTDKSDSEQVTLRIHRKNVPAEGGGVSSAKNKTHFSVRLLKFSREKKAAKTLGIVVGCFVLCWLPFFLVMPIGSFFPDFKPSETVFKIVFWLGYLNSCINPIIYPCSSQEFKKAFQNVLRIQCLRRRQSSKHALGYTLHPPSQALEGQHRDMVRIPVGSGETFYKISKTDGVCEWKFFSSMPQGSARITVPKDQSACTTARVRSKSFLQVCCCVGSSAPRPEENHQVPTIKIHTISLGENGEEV
In words: Displacement of [3H]prazosin from rat brain alpha-1 adrenergic receptor at 1 uM after 60 mins by scintillation counting relative to control. The conditions noted are these: rat brain alpha-1 adrenergic receptor preparation, probe [3H]prazosin.

In another data set the target is Cytochrome P450 2D6 (Homo sapiens, UniProt P10635). In words: Induction of CYP2D6 (unknown origin) at 0.025 to 25 uM after 2 hrs by firefly luciferase-luminescence based P450-glo assay. Type of data set: ADME. In short, it runs like this:
as §1

The target in data set [3] is T2, 5-hydroxytryptamine receptor 1A (Homo sapiens, UniProt P08908).
T2 sequence (P08908 whole entry): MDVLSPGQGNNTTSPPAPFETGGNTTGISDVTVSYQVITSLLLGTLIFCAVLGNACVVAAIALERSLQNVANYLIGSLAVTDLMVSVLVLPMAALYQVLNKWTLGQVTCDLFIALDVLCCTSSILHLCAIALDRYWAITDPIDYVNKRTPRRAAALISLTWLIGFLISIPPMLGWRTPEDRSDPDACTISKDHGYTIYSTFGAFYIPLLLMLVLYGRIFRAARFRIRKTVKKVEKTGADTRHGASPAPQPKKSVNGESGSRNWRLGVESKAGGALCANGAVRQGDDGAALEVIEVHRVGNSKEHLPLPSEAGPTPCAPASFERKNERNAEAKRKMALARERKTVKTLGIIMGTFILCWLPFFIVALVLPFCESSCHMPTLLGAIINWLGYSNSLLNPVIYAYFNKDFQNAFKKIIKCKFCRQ
Nature of the data set: Displacement of [3H]-8-OH-DPAT from human 5HT1AR expressed in HEK293 cell membranes after 1 hr by microbeta counting method. In short, it runs like this: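 HEK293 (5-HT1A, 5-HT6, 5-HT7b, D2L) or CHO-K1 (5-HT2A) membranes, all Tris–HCl with 4 mM MgCl2 plus receptor-specific EDTA/pargyline/ascorbate (D2L adds NaCl, KCl, CaCl2). Nonspecific binding: 10 μM 5-HT (5-HT1A, 5-HT7), chlorpromazine (5-HT2A), methiothepine (5-HT6), haloperidol (D2L). Triplicate, 7–8 concentrations (10⁻¹¹–10⁻⁴ M), filtration; Ki via Cheng–Prusoff, mean of three experiments.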

The target of data set [4] is Histamine H1 receptor (Homo sapiens) (UniProt P35367). In words: Displacement of [3H]pyrilamine from recombinant human histamine H1 receptor at 1 uM after 60 mins by scintillation counting relative to control.
Chain of Histamine H1 receptor (Homo sapiens) (P35367 whole entry): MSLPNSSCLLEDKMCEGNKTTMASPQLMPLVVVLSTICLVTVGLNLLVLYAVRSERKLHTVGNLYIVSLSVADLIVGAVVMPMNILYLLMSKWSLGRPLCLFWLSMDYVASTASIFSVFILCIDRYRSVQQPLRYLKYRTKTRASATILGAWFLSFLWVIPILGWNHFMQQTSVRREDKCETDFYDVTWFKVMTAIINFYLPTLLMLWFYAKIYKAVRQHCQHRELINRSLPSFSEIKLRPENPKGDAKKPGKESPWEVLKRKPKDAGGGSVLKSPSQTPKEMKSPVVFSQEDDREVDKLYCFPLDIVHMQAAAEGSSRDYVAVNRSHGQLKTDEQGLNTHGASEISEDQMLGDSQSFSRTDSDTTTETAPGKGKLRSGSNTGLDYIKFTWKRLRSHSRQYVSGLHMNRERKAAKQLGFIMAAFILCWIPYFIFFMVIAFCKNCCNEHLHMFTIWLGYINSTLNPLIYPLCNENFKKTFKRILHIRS

Chain of Histamine H3 receptor (Homo sapiens) (Q9Y5N1 whole entry): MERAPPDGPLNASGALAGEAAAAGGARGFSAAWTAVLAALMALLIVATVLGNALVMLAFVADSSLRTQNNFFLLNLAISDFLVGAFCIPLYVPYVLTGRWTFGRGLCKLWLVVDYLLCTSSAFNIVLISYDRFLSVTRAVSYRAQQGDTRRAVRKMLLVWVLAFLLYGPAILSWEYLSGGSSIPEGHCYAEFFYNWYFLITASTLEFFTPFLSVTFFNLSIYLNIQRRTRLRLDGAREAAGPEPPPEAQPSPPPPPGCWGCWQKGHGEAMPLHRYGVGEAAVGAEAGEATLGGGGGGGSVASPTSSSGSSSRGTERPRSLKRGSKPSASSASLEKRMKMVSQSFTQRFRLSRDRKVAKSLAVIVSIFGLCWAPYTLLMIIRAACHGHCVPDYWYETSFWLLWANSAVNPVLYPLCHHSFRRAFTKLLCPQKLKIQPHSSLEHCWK
Chain of Cytochrome P450 3A4 (P08684 whole entry, canonical isoform): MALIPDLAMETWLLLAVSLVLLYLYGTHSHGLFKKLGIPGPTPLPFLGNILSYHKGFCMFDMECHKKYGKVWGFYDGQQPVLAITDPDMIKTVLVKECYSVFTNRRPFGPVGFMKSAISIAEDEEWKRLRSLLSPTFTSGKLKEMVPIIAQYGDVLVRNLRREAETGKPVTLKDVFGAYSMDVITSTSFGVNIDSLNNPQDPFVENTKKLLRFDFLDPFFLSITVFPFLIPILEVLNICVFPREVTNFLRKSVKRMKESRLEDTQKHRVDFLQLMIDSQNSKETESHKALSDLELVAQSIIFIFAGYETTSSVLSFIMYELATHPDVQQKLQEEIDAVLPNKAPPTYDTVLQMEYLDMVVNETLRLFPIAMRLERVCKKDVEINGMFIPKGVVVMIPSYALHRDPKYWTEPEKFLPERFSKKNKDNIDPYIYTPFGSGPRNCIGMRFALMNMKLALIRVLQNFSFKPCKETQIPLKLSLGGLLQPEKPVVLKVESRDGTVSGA
Chain of Cytochrome P450 2D6 (P10635 whole entry): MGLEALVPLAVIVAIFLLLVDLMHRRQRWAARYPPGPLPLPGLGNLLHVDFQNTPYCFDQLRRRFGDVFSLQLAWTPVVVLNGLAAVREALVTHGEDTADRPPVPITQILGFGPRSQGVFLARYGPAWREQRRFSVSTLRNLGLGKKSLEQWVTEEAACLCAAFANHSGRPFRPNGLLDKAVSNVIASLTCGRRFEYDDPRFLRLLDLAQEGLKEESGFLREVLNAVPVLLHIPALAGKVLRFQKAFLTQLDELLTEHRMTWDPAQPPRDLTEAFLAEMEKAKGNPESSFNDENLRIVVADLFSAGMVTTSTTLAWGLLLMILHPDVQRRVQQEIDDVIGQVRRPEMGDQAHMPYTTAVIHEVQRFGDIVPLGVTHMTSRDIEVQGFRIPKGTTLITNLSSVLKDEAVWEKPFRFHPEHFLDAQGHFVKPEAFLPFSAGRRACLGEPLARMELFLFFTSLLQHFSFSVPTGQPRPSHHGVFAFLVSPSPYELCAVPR

Turning to `CCc1nc2c(N3CCNCC3)ccnc2n1Cc1cccc(F)c1`, the “inhibition (INH)” value at Cytochrome P450 3A4 is “Not Active”. Besides, the values for the inhibition in data set [1] and in data set [4] were 1.6% and -4.9%, respectively. Further, the inhibition (as a rule, the change of the read-out against control, counted positive when it falls) at 1 h, 1 µM in data set [2] turned out to be 0.2%. Also, on Cytochrome P450 2D6, the outcome was Active. In data set [3], the pKi (usually the negative decadic logarithm of the Ki, by convention in mol/L) was 5.55.

Values taken from ChEMBL document CHEMBL4145461, “Novel non-sulfonamide 5-HT6 receptor partial inverse agonist in a group of imidazo[4,5-b]pyridines with cognition enhancing properties” (Eur J Med Chem, 2018).
